According to ChEMBL document CHEMBL5329147, “Synthesis of tryptanthrin appended dispiropyrrolidine oxindoles and their antibacterial evaluation” (RSC Med Chem, 2023):
Values after ≈ are worked out from the molar mass of the structure shown.

How the values were obtained:
[1] = tested on: Staphylococcus aureus; assay: Antibacterial activity against methicillin sensitive Staphylococcus aureus ATCC 29213 assessed as bacterial growth inhibition incubated for 18 to 24 hrs by broth microdilution method; format: functional; conditions: time 18-24 hrs
How it was run: (§1)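 CLSI broth microdilution in MHBII; overnight starter cultures (single MHA colony, 37 °C, shaking) adjusted by OD600 to 10^6 CFU/mL. Compounds from DMSO stocks (10 mg/mL), two-fold series 64–0.5 mg/L. Incubation 37 °C, 18-24 h. MIC = lowest concentration with no visible growth. Three independent determinations, each in duplicate.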

[2] = tested on: Staphylococcus aureus; assay: Antibacterial activity against methicillin resistant Staphylococcus aureus NRS 119 assessed as bacterial growth inhibition incubated for 18 to 24 hrs by broth microdilution method; format: functional; conditions: time 18-24 hrs; how it was run: as §1
[3] = tested on: Staphylococcus aureus; assay: Synergistic antibacterial activity against Staphylococcus aureus ATCC 29213 assessed as fractional inhibitory concentration index incubated for 24 hrs in the presence of rifampicin by checkerboard assay; format: functional
How it was run: (§2)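 Checkerboard in 96-well plates. The test agent was diluted two-fold along one axis and the partner antibiotic two-fold along the other, with ~10^5 CFU/mL inoculum, 37 °C for 24 h. ΣFIC = FIC A + FIC B, each FIC being the MIC in combination divided by the MIC alone.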

[4] = tested on: Staphylococcus aureus; assay: Bactericidal activity against Staphylococcus aureus ATCC 29213 assessed as reduction in bacterial load at 10 times of MIC incubated for 24 hrs by time kill analysis; format: functional
How it was run: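 Time-kill assay. ~10^6 CFU/mL in MHBII was exposed to 1X and 10X MIC, 37 °C with shaking for 24 h. Samples were taken at 0, 1, 6 and 24 h, serially diluted in PBS, plated on MHA and incubated 37 °C 18–20 h. Colonies were counted as CFU/mL survivors. Three repeats in duplicate; mean plotted.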

[5] = tested on: Staphylococcus aureus; assay: Antibacterial activity against methicillin resistant Staphylococcus aureus NRS 193 assessed as bacterial growth inhibition incubated for 18 to 24 hrs by broth microdilution method; format: functional; conditions: time 18-24 hrs; how it was run: as §1
[6] = tested on: Staphylococcus aureus; assay: Synergistic antibacterial activity against Staphylococcus aureus ATCC 29213 assessed as fractional inhibitory concentration index incubated for 24 hrs in the presence of minocycline by checkerboard assay; format: functional; how it was run: as §2
[7] = tested on: Klebsiella pneumoniae; assay: Antibacterial activity against Klebsiella pneumoniae BAA 1705 assessed as bacterial growth inhibition incubated for 18 to 24 hrs by broth microdilution method; format: functional; conditions: time 18-24 hrs
How it was run: (§3)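 CLSI broth microdilution. Overnight starter cultures (single colony, MHBII, 37 °C, shaking 18–24 h) were diluted by OD600 to 10^6 CFU/mL in MHBII. Two-fold dilutions from […] were made from 10 mg/mL DMSO stocks, then incubated 37 °C for 18-24 h. The MIC was the lowest concentration with no visible growth. Three independent runs, duplicate samples.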

[8] = tested on: Staphylococcus aureus; assay: Synergistic antibacterial activity against Staphylococcus aureus ATCC 29213 assessed as bacterial growth inhibition incubated for 24 hrs in presence of minocycline by checkerboard assay; format: functional
How it was run: (§4)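 Checkerboard in 96-well plates: two-fold serial dilutions, one agent along abscissa, partner antibiotic along ordinate. Wells received ~10⁵ CFU/mL S. aureus ATCC 29213 in MHBII. Incubation 37 °C, 24 h. ΣFIC = FIC A + FIC B, each FIC being combination MIC divided by MIC alone.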

[9] = tested on: Staphylococcus aureus; assay: Synergistic antibacterial activity against Staphylococcus aureus ATCC 29213 assessed as bacterial growth inhibition incubated for 24 hrs in presence of linezolid by checkerboard assay; format: functional; how it was run: as §4
[10] = tested on: Staphylococcus aureus; assay: Antibacterial activity against methicillin resistant Staphylococcus aureus NRS 191 assessed as bacterial growth inhibition incubated for 18 to 24 hrs by broth microdilution method; format: functional; conditions: time 18-24 hrs; how it was run: as §1
[11] = tested on: Staphylococcus aureus; assay: Synergistic antibacterial activity against Staphylococcus aureus ATCC 29213 assessed as bacterial growth inhibition incubated for 24 hrs in presence of gentamycin by checkerboard assay; format: functional; how it was run: as §4
[12] = tested on: Staphylococcus aureus; assay: Synergistic antibacterial activity against Staphylococcus aureus ATCC 29213 assessed as fractional inhibitory concentration index incubated for 24 hrs in the presence of levofloxacin by checkerboard assay; format: functional; how it was run: as §2
[13] = tested on: Staphylococcus aureus; assay: Antibacterial activity against methicillin resistant Staphylococcus aureus NRS 186 assessed as bacterial growth inhibition incubated for 18 to 24 hrs by broth microdilution method; format: functional; conditions: time 18-24 hrs; how it was run: as §1
[14] = tested on: Staphylococcus aureus; assay: Synergistic antibacterial activity against Staphylococcus aureus ATCC 29213 assessed as fractional inhibitory concentration index incubated for 24 hrs in the presence of linezolid by checkerboard assay; format: functional; how it was run: as §2
[15] = tested on: Staphylococcus aureus; assay: Synergistic antibacterial activity against Staphylococcus aureus ATCC 29213 assessed as bacterial growth inhibition incubated for 24 hrs in presence of vancomycin by checkerboard assay; format: functional; how it was run: as §4
[16] = tested on: Vero; assay: Cytotoxicity against African green monkey Vero cells assessed as cell viability incubated for 72 hrs by MTT assay; format: toxicity, cell-based; conditions: chlorocebus sabaeus
How it was run: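 MTT assay on Vero cells, ~10^3 cells/well, 37 °C, 5% CO2. Compound was added at 24 h (100-12.5 μg/mL) for 72 h, then MTT for 4 h at 37 °C. Formazan was dissolved in DMSO and read at 540 nm. CC50 was the lowest concentration giving 50% viability loss. Doxorubicin positive control; triplicate.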

[17] = tested on: Acinetobacter baumannii; assay: Antibacterial activity against Acinetobacter baumannii BAA-1605 assessed as bacterial growth inhibition incubated for 18 to 24 hrs by broth microdilution method; format: functional; conditions: time 18-24 hrs; how it was run: as §3
[18] = tested on: Staphylococcus aureus; assay: Antibacterial activity against methicillin resistant Staphylococcus aureus NRS 194 assessed as bacterial growth inhibition incubated for 18 to 24 hrs by broth microdilution method; format: functional; conditions: time 18-24 hrs; how it was run: as §1
[19] = tested on: Staphylococcus aureus; assay: Synergistic antibacterial activity against Staphylococcus aureus ATCC 29213 assessed as bacterial growth inhibition incubated for 24 hrs in presence of ceftazidime by checkerboard assay; format: functional; how it was run: as §4
[20] = tested on: Staphylococcus aureus; assay: Antibacterial activity against Staphylococcus aureus ATCC 29213 assessed as bacterial growth inhibition incubated for 18 to 24 hrs by broth microdilution method; format: functional; conditions: Staphylococcus aureus, ATCC 29213; time 18-24 hrs; read-out: MIC; how it was run: as §3
[21] = tested on: Pseudomonas aeruginosa; assay: Antibacterial activity against Pseudomonas aeruginosa ATCC 27853 assessed as bacterial growth inhibition incubated for 18 to 24 hrs by broth microdilution method; format: functional; conditions: time 18-24 hrs; how it was run: as §3
[22] = tested on: Staphylococcus aureus; assay: Antibacterial activity against methicillin resistant Staphylococcus aureus NRS 198 assessed as bacterial growth inhibition incubated for 18 to 24 hrs by broth microdilution method; format: functional; conditions: time 18-24 hrs; how it was run: as §1
[23] = tested on: Staphylococcus aureus; assay: Antibacterial activity against vancomycin resistant Staphylococcus aureus […] 12 assessed as bacterial growth inhibition incubated for 18 to 24 hrs by broth microdilution method; format: functional; conditions: time 18-24 hrs; how it was run: as §1
[24] = tested on: Staphylococcus aureus; assay: Synergistic antibacterial activity against Staphylococcus aureus ATCC 29213 assessed as bacterial growth inhibition incubated for 24 hrs in presence of rifampicin by checkerboard assay; format: functional; how it was run: as §4
[25] = tested on: Staphylococcus aureus; assay: Synergistic antibacterial activity against Staphylococcus aureus ATCC 29213 assessed as fractional inhibitory concentration index incubated for 24 hrs in the presence of daptomycin by checkerboard assay; format: functional; how it was run: as §2
[26] = tested on: Staphylococcus aureus; assay: Antibacterial activity against methicillin resistant Staphylococcus aureus NRS 129 assessed as bacterial growth inhibition incubated for 18 to 24 hrs by broth microdilution method; format: functional; conditions: time 18-24 hrs; how it was run: as §1
[27] = tested on: Escherichia coli; assay: Antibacterial activity against Escherichia coli ATCC 25922 assessed as bacterial growth inhibition incubated for 18 to 24 hrs by broth microdilution method; format: functional; conditions: time 18-24 hrs; how it was run: as §3
[28] = tested on: Staphylococcus aureus; assay: Synergistic antibacterial activity against Staphylococcus aureus ATCC 29213 assessed as fractional inhibitory concentration index incubated for 24 hrs in the presence of ceftazidime by checkerboard assay; format: functional; how it was run: as §2
[29] = tested on: Staphylococcus aureus; assay: Synergistic antibacterial activity against Staphylococcus aureus ATCC 29213 assessed as fractional inhibitory concentration index incubated for 24 hrs in the presence of meropenem by checkerboard assay; format: functional; how it was run: as §2
[30] = Selectivity ratio of CC50 for African green monkey Vero cells to MIC against Staphylococcus aureus ATCC 29213; format: toxicity, cell-based
[31] = tested on: Staphylococcus aureus; assay: Antibacterial activity against methicillin resistant Staphylococcus aureus NRS 192 assessed as bacterial growth inhibition incubated for 18 to 24 hrs by broth microdilution method; format: functional; conditions: time 18-24 hrs; how it was run: as §1
[32] = tested on: Staphylococcus aureus; assay: Synergistic antibacterial activity against Staphylococcus aureus ATCC 29213 assessed as bacterial growth inhibition incubated for 24 hrs in presence of levofloxacin by checkerboard assay; format: functional; how it was run: as §4
[33] = tested on: Staphylococcus aureus; assay: Synergistic antibacterial activity against Staphylococcus aureus ATCC 29213 assessed as bacterial growth inhibition incubated for 24 hrs in presence of meropenem by checkerboard assay; format: functional; how it was run: as §4
[34] = tested on: Staphylococcus aureus; assay: Antibacterial activity against vancomycin resistant Staphylococcus aureus […] 4 assessed as bacterial growth inhibition incubated for 18 to 24 hrs by broth microdilution method; format: functional; conditions: time 18-24 hrs; how it was run: as §1
[35] = tested on: Staphylococcus aureus; assay: Synergistic antibacterial activity against Staphylococcus aureus ATCC 29213 assessed as bacterial growth inhibition incubated for 24 hrs in presence of daptomycin by checkerboard assay; format: functional; how it was run: as §4
[36] = tested on: Staphylococcus aureus; assay: Synergistic antibacterial activity against Staphylococcus aureus ATCC 29213 assessed as fractional inhibitory concentration index incubated for 24 hrs in the presence of gentamycin by checkerboard assay; format: functional; how it was run: as §2
[37] = tested on: Staphylococcus aureus; assay: Synergistic antibacterial activity against Staphylococcus aureus ATCC 29213 assessed as fractional inhibitory concentration index incubated for 24 hrs in the presence of vancomycin by checkerboard assay; format: functional; how it was run: as §2

CCN1C(=O)[C@@]2(CN(C)C3(c4cc(Br)ccc4-n4c3nc3ccccc3c4=O)C2(C#N)C#N)c2ccccc21 (stereo partly specified)
MIC [1]: 0.125 µg/mL (≈ 0.216 µM) | MIC [2]: 0.125 µg/mL (≈ 0.216 µM) | FIC [3]: 2 | Activity [4]: Dose-Dependent Effect | Activity ([4]; record 2): ~2.7 log10CFU/ml | MIC [5]: 0.25 µg/mL (≈ 0.433 µM) | FIC [6]: 2 | MIC [7]: > 64 µg/mL | MIC [8]: 0.25 µg/mL | MIC [9]: 0.25 µg/mL | MIC [10]: 0.063 µg/mL (≈ 0.109 µM) | MIC [11]: 0.25 µg/mL | FIC [12]: 2 | MIC [13]: 0.25 µg/mL (≈ 0.433 µM) | FIC [14]: 2 | MIC [15]: 0.25 µg/mL | Activity [16]: Non-Toxic | MIC [17]: > 64 µg/mL | MIC [18]: 0.5 µg/mL (≈ 0.866 µM) | MIC [19]: 0.25 µg/mL | MIC [20]: 0.125 µg/mL (≈ 0.216 µM) | MIC [21]: > 64 µg/mL | MIC [22]: 0.125 µg/mL (≈ 0.216 µM) | MIC [23]: 0.25 µg/mL (≈ 0.433 µM) | MIC [24]: 0.25 µg/mL | FIC [25]: 2 | MIC [26]: 0.125 µg/mL (≈ 0.216 µM) | MIC [27]: > 64 µg/mL | FIC [28]: 2 | FIC [29]: 2 | selectivity ratio [30]: 40 | MIC [31]: 0.125 µg/mL (≈ 0.216 µM) | MIC [32]: 0.25 µg/mL | MIC [33]: 0.25 µg/mL | MIC [34]: 0.5 µg/mL (≈ 0.866 µM) | MIC [35]: 0.25 µg/mL | FIC [36]: 2 | FIC [37]: 2

CCN1C(=O)[C@@]2(CN(C)C3(c4cc(Cl)ccc4-n4c3nc3ccccc3c4=O)C2(C#N)C#N)c2ccccc21 (stereo partly specified)
MIC [1]: 0.25 µg/mL (≈ 0.469 µM) | MIC [2]: 0.125 µg/mL (≈ 0.235 µM) | MIC [5]: 0.25 µg/mL (≈ 0.469 µM) | MIC [7]: > 64 µg/mL | MIC [10]: 0.063 µg/mL (≈ 0.118 µM) | MIC [13]: 0.125 µg/mL (≈ 0.235 µM) | Activity [16]: Non-Toxic | MIC [17]: > 64 µg/mL | MIC [18]: 0.5 µg/mL (≈ 0.938 µM) | MIC [20]: 0.125 µg/mL (≈ 0.235 µM) | MIC [21]: > 64 µg/mL | MIC [22]: 0.25 µg/mL (≈ 0.469 µM) | MIC [23]: 0.25 µg/mL (≈ 0.469 µM) | MIC [26]: 0.25 µg/mL (≈ 0.469 µM) | MIC [27]: > 64 µg/mL | selectivity ratio [30]: > 80 | MIC [31]: 0.25 µg/mL (≈ 0.469 µM) | MIC [34]: 0.25 µg/mL (≈ 0.469 µM)
